Holding throughout (assay type): functional
Assay [1] deals with Mycobacterium tuberculosis. The assay is described as follows: Antibacterial activity against multi drug resistant Mycobacterium tuberculosis 275/05 isolate. Summed up: (§1)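 MIC against clinical MTB isolates by the macrodilution broth method in Middlebrook broth enriched with 10% ADC. Values are in µg/mL.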
Assay [2] deals with Mycobacterium tuberculosis. The assay is described as follows: Antibacterial activity against multi drug resistant Mycobacterium tuberculosis 482/98 isolate. Summed up:
as §1

Assay [3] deals with Mycobacterium tuberculosis. The assay is described as follows: Antibacterial activity against multi drug resistant Mycobacterium tuberculosis 43/05 isolate. Summed up: as §1
Assay [4] relates to Mycobacterium tuberculosis. The assay can be described thus: Antibacterial activity against multi drug resistant Mycobacterium tuberculosis 158/97 isolate. Summed up: as §1
Assay [5] concerns Mycobacterium tuberculosis. The assay is described as follows: Antibacterial activity against multi drug resistant Mycobacterium tuberculosis 326/04 isolate. The gist of the method:
as §1

The test system of assay [6] is Mycobacterium tuberculosis. The assay can be described thus: Antibacterial activity against multi drug resistant Mycobacterium tuberculosis 421/96 isolate. Summed up:
as §1

The test system of assay [7] is Mycobacterium tuberculosis. The assay can be described thus: Antibacterial activity against multi drug resistant Mycobacterium tuberculosis 520/98 isolate. Summed up: as §1
Assay [8] deals with Mycobacterium tuberculosis. The assay is described as follows: Antibacterial activity against multi drug resistant Mycobacterium tuberculosis 149/03 isolate. Summed up: as §1
The test system of assay [9] is Mycobacterium tuberculosis. The assay can be described thus: Antibacterial activity against multi drug resistant Mycobacterium tuberculosis 586/98 isolate. Summed up: as §1
For assay [10], the system named is Mycobacterium tuberculosis. The assay can be described thus: Antibacterial activity against multi drug resistant Mycobacterium tuberculosis 134/02 isolate. Summed up: as §1
Assay [11] has as its system Mycobacterium tuberculosis. The assay is described as follows: Antibacterial activity against multi drug resistant Mycobacterium tuberculosis 296/04 isolate. The gist of the method: as §1

Molecules are shown by their SMILES. ≈ marks a conversion by molar mass, not a printed value.

Consider `Cc1ccc(-c2cc(CN3CCSCC3)c(C)n2-c2ccc(F)cc2)cc1`, for which the MIC (as a rule, the smallest concentration in the dilution series that meets the test's criterion for growth inhibition) is 0.5 µg/mL (≈ 1.31 µM) in [1]; 0.5 µg/mL (≈ 1.31 µM) in assay [2]; 0.5 µg/mL (≈ 1.31 µM) in [3]; 0.5 µg/mL (≈ 1.31 µM) in [4]; 32 µg/mL (≈ 84.1 µM) in assay [5]; 0.5 µg/mL (≈ 1.31 µM) in [6]. Also, the MIC in assay [7], in [8], in [9], in [10] and in assay [11] was 0.5 µg/mL (≈ 1.31 µM) throughout.

Turning to `Cc1c(CN2CCSCC2)cc(-c2ccc(F)cc2)n1-c1ccccc1F`, the MIC in assay [1] was 2 µg/mL (≈ 5.2 µM); in [2], 2 µg/mL (≈ 5.2 µM); in assay [3], 0.5 µg/mL (≈ 1.3 µM); in [4] it was 0.5 µg/mL (≈ 1.3 µM); in assay [5], over 32 µg/mL; in assay [6], 2 µg/mL (≈ 5.2 µM). Further, the minimum inhibitory concentration (MIC) in [7], in assay [8], in assay [9], in [10] and in assay [11] was 2 µg/mL (≈ 5.2 µM) throughout.

The record behind these values is ChEMBL document CHEMBL1145326, “Antimycobacterial agents. Novel diarylpyrrole derivatives of BM212 endowed with high activity toward Mycobacterium tuberculosis and low cytotoxicity” (2006).
